# Experimental data taken from PubChem BioAssay.
# The other results are listed elsewhere or left out. Inconclusive results are not listed. The source made the active and inactive calls.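 Rule for the calls, unless noted: active = thallium entry rate above the same plate's blocked-transporter control wells by more than 3 SD; inconclusive = the two repeat wells disagree; inactive = the rest.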
# Legend:
# [1] = molecular target: Solute carrier family 12 member 5 (Homo sapiens) (UniProt Q9H2X9); assay: KCC2 modulators in sodium-free buffer, confirmation, cell-based, HEK293 KCC2, thallium flux, secondary assay (AID 1713;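 active = thallium flux slope above the same plate's solvent-only control mean plus 3 SD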); conditions: FluoZin2 fluorescence, at 10 µM, stronger effect = higher value
# Sequence of Solute carrier family 12 member 5 (Homo sapiens) (Q9H2X9 whole entry, looked up): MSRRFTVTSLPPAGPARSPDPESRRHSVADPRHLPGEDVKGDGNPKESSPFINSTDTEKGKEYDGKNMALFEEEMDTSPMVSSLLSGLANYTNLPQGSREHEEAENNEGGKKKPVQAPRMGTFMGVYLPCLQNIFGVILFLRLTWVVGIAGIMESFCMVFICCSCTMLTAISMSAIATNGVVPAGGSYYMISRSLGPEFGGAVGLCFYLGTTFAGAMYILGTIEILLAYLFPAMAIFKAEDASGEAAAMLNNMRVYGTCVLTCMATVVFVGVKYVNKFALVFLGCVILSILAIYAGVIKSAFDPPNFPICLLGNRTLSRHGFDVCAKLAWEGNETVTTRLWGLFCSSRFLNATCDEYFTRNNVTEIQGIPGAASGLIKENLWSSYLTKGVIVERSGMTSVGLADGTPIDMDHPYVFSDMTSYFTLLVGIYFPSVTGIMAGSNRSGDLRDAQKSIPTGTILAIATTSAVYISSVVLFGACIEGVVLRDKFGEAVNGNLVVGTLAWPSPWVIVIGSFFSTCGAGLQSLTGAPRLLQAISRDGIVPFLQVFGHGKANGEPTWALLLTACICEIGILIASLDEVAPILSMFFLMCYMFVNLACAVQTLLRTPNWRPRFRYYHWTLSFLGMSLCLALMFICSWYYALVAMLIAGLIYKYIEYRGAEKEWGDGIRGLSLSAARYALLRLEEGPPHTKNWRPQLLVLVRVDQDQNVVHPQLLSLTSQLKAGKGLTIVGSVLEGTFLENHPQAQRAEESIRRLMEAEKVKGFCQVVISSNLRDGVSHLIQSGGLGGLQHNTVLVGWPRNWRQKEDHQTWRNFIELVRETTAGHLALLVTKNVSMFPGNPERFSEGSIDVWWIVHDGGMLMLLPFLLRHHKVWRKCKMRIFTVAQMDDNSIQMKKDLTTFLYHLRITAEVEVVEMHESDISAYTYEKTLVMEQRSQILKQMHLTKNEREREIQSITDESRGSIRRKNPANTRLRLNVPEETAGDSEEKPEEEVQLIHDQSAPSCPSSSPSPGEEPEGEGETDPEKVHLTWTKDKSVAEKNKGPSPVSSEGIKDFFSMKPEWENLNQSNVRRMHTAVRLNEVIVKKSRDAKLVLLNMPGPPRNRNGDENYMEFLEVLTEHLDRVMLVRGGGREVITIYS
# Outline: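 System: HEK cells expressing human KCC2 cotransporter; Buffer or medium: Na-free NMDG-Cl buffer; Also added: thallium sulfate stimulus buffer at pH 7.3; Dosing: 10 µM single dose, 0.1% DMSO; Timing: 48 min dye loading; Measured by: kinetic FluoZin2 fluorescence at 1 Hz, ex 480/em 540 nm; Read-out: baseline-normalized fluorescence slope, 10–20 s post-Tl+.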
# [2] = PubChem AID 1714; conditions: HEK293-KCC2 + bumetanide/ouabain, thallium flux FluoZin2; at 10 µM; stronger effect = higher value;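 note: raw slope of fluorescence over initial fluorescence between 10 and 20 s after thallium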
# Outline: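 Assay system: HEK cells expressing the K-Cl cotransporter KCC2; buffer or medium: HBSS-HEPES plus ouabain 0.2 mM, bumetanide 2 mM; reagent: thallium stimulus; compound dosing: 10 µM single dose; timing: 48 min dye loading; signal: FluoZin2-AM (0.5 µM) fluorescence, 480 nm ex/540 nm em, 1 Hz kinetic imaging; replication: duplicates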
# [3] = molecular target: Solute carrier family 12 member 5 (Homo sapiens) (UniProt Q9H2X9); assay: KCC2 modulators without ouabain present, confirmation, cell-based, HEK293 KCC2, thallium flux, FluoZin2, secondary assay 2 (AID 1715;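 active = thallium flux slope more than 3 SD above or below the plate's solvent-only control mean, mostly below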;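 note: raw slope with 0.1% DMSO as baseline and bumetanide as block control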); conditions: HEK293-KCC2, thallium flux FluoZin2 fluorescence; at 10 µM; actives lie on both sides; F/F0 rise rate, 10–20 s post-thallium
# [4] = thallium flux modulation in parental HEK cells, confirmation, counter-screen for KCC2 modulator project, cell-based, counterscreen 1 (AID 1716;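 active = thallium flux rate significantly above the same plate's solvent-only control wells, beyond their mean plus 3 SD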); conditions: HEK293 parental cells, thallium flux FluoZin2, ouabain; at 10 µM; baseline-ratio fluorescence slope, 10–20 s after thallium
# [5] = molecular target: Solute carrier family 12 member 5 (Homo sapiens) (UniProt Q9H2X9); assay: KCC2 inhibitors and activators, ouabain retest, confirmation, HEK-KCC2 cells (AID 1717;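 active = thallium flux slope beyond 3 SD from same-plate DMSO control mean in most replicates, usually higher, sometimes lower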;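 note: slope of initial-normalized fluorescence between seconds 10 and 20 after thallium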); conditions: HEK293-KCC2, thallium flux FluoZin2 fluorescence, at 10 µM, bidirectional: low = inhibitor, high = activator
# [6] = native HEK Tl+ uptake effects, second counter-screen – HEK cells, counterscreen 2, counter-screen for KCC2 modulator project, confirmation (AID 1718;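 active = thallium flux slope above the same plate's solvent-control mean plus 3 SD in both duplicate wells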;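 note: run without ouabain in cells lacking the KCC2 cotransporter; slope of fluorescence scaled to its starting value between 10 and 20 s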); conditions: HEK293 parental, thallium flux FluoZin-2 fluorescence slope; at 10 µM
# Outline: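 Test system: parental HEK cells / Reagent: thallium sulfate stimulus, 12 mM in buffer, pH 7.3 / Compound: single 10 µM final compound dose, 0.1% DMSO / Timing: overnight cell culture at 37 °C, 48 min dye loading, compound before thallium / Detection: FluoZin-2 fluorescence kinetics / Read-out: rate of F/F0 rise, 10–20 s after thallium addition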
# [7] = DUSP6 inhibitors restoring Erk phosphorylation by chemical complementation, primary imaging in DUSP6-transfected HeLa (AID 609;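 active = compounds giving at least 50% inhibition in the cell-based MKP-3 phosphatase rescue imaging test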;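 for inhibition: phospho-Erk level distribution per well compared with pooled transfected vehicle control wells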); conditions: HeLa MKP-3 transfected, phospho-Erk imaging KS statistic, at 10 µM, cells stimulated with TPA for 15 min
# [8] = molecular target: Dual specificity protein phosphatase 6 (Homo sapiens) (UniProt Q16828); assay: as above; conditions: HeLa MKP-3 transfected, phospho-Erk imaging KS statistic; at 10 µM; stronger effect = higher value; cells stimulated with TPA for 15 min
# Sequence of Dual specificity protein phosphatase 6 (Homo sapiens) (Q16828 whole entry, looked up): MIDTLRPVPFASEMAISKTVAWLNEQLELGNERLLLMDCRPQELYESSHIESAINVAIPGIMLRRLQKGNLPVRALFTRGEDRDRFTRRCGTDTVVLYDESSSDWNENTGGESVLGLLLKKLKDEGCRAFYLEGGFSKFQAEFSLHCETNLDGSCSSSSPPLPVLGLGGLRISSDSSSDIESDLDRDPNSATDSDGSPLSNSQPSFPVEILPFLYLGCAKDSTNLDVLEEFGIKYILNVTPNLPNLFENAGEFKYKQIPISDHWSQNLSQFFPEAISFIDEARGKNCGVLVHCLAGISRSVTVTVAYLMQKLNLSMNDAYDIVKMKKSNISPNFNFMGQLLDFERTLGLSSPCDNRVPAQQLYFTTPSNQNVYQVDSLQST
# [9] = inhibitors of larval lipid processing in zebrafish, primary screen, whole organism, PED6 fluorescence, gall bladder and intestine (AID 686;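 active = a full or partial loss of lipid-probe fluorescence in the fish gall bladder, intestine or both, judged by eye; inactive = no fluorescence loss, or compound toxic to the fish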;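 note: larvae 5 to 7 days old with five fish per well; signal comes from phospholipase A2 cleavage of quenched PED6 carried via bile; overnight exposure to compound and PED6 before scoring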); conditions: Zebrafish larvae PED6 lipid processing, fluorescence scoring; screened at 20 µM (by protocol)
# Outline: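 system = live zebrafish larvae aged 5-7 days, whole organism | probe or stimulus = ingested quenched lipid PED6 at 100 nM | doses = 20 µM single dose | timing = overnight exposure | detection = fluorescence microscopy with visual scoring of gall bladder and intestine | read-out = visual per-well fluorescence inhibition score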
# [10] = inhibitors of Chlamydomonas gravitaxis, primary screen, whole organism, Chlamydomonas reinhardtii, WT vs cilia-less mutant, absorbance, 96-well (AID 463189;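 active = inhibition at or above 50% relative to wild type and mutant plate controls; inactive = inhibition below 50%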;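 note: 0% = wild type cc124 cells in DMSO and 100% = ciliumless bld1 mutant cells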); conditions: OD600 absorbance, 2 days, at 10 µM, stronger effect = higher value
smiles,measurement,setting,value
O=C(CSC1=NCCS1)Nc1nc(-c2ccccc2)cs1,normalised thallium flux (F/F0 slope),[1],0.0102 (inactive)
same,normalized thallium flux,[2],0.00549 (inactive)
same,normalized thallium flux,[3],0.0253 (active)
same,thallium flux rate (normalised fluorescence),[4],0.00757 (inactive)
same,"raw Tl+ flux slope (below DMSO = inhibition, above = activation)",[5],0.0163 (active)
same,thallium flux slope,[6],0.0115 (inactive)
CCC(C)Cn1c(O)cc2nn(-c3nc4ccccc4s3)c(=O)c-2c1C (configuration not stated),normalised thallium flux (F/F0 slope),[1],0.00617 (inactive)
same,normalized thallium flux,[2],0.0393 (active)
same,normalized thallium flux,[3],0.0456 (active)
same,thallium flux rate (normalised fluorescence),[4],0.0308 (active)
same,"raw Tl+ flux slope (below DMSO = inhibition, above = activation)",[5],0.0409 (active)
same,thallium flux slope,[6],0.0328 (active)
O=C(Nc1nnc(-c2ccccc2)o1)c1cc(-c2cccs2)nc2ccccc12,normalised thallium flux (F/F0 slope),[1],0.0238 (active)
same,normalized thallium flux,[2],0.108 (active)
same,normalized thallium flux,[3],0.0377 (inactive)
same,thallium flux rate (normalised fluorescence),[4],0.0864 (active)
same,"raw Tl+ flux slope (below DMSO = inhibition, above = activation)",[5],0.0747 (active)
same,thallium flux slope,[6],0.0185 (active)
CC(=O)NC(=S)NNC(=O)c1ccc(Br)cc1,normalised thallium flux (F/F0 slope),[1],0.00779 (inactive)
same,normalized thallium flux,[2],0.0133 (active)
same,normalized thallium flux,[3],0.0358 (inactive)
same,thallium flux rate (normalised fluorescence),[4],0.0158 (active)
same,thallium flux slope,[6],0.0176 (active)
O=[N+]([O-])c1ccccc1/C=N/n1c(COc2ccccc2)n[nH]c1=S,normalised thallium flux (F/F0 slope),[1],0.00593 (inactive)
same,normalized thallium flux,[2],0.0786 (active)
same,normalized thallium flux,[3],0.0297 (inactive)
same,thallium flux rate (normalised fluorescence),[4],0.0168 (active)
same,thallium flux slope,[6],0.0116 (active)
S=c1ccc2ccccc2[nH]1,normalised thallium flux (F/F0 slope),[1],0.0228 (active)
same,normalized thallium flux,[2],0.0237 (active)
same,normalized thallium flux,[3],0.0335 (inactive)
same,thallium flux rate (normalised fluorescence),[4],0.0196 (active)
same,"raw Tl+ flux slope (below DMSO = inhibition, above = activation)",[5],0.0247 (active)
same,thallium flux slope,[6],0.0209 (active)
COc1ccc(NC(=O)c2ccccc2[N+](=O)[O-])cc1OC,normalised thallium flux (F/F0 slope),[1],0.00704 (inactive)
same,normalized thallium flux,[2],0.00505 (inactive)
same,normalized thallium flux,[3],0.0299 (inactive)
same,thallium flux rate (normalised fluorescence),[4],0.00749 (inactive)
same,"raw Tl+ flux slope (below DMSO = inhibition, above = activation)",[5],0.0198 (inactive)
same,thallium flux slope,[6],0.0109 (inactive)
Cc1cccc(NC(=S)NC(=O)c2ccc(Br)o2)c1,normalised thallium flux (F/F0 slope),[1],0.0193 (active)
same,normalized thallium flux,[2],0.142 (active)
same,normalized thallium flux,[3],0.0972 (active)
same,thallium flux rate (normalised fluorescence),[4],0.129 (active)
same,"raw Tl+ flux slope (below DMSO = inhibition, above = activation)",[5],0.124 (active)
same,thallium flux slope,[6],0.0866 (active)
COC(=O)c1sccc1NC(=O)CCC1CCCC1,normalised thallium flux (F/F0 slope),[1],0.00664 (inactive)
same,normalized thallium flux,[2],0.00434 (inactive)
same,normalized thallium flux,[3],0.032 (inactive)
same,thallium flux rate (normalised fluorescence),[4],0.00709 (inactive)
same,"raw Tl+ flux slope (below DMSO = inhibition, above = activation)",[5],0.0186 (inactive)
same,thallium flux slope,[6],0.00941 (inactive)
O=S(=O)(c1ccc(F)cc1)N1CCN(C(=S)NCc2ccco2)CC1,normalised thallium flux (F/F0 slope),[1],0.0076 (inactive)
same,normalized thallium flux,[2],0.0054 (inactive)
same,normalized thallium flux,[3],0.0354 (inactive)
same,thallium flux rate (normalised fluorescence),[4],0.00396 (inactive)
same,"raw Tl+ flux slope (below DMSO = inhibition, above = activation)",[5],0.0185 (inactive)
same,thallium flux slope,[6],0.0111 (inactive)
O=c1oc2ccccc2cc1-c1cn(-c2ccccc2)c(=S)[nH]1,normalised thallium flux (F/F0 slope),[1],0.00633 (inactive)
same,normalized thallium flux,[2],0.0198 (active)
same,normalized thallium flux,[3],0.0319 (inactive)
same,thallium flux rate (normalised fluorescence),[4],0.0191 (active)
same,"raw Tl+ flux slope (below DMSO = inhibition, above = activation)",[5],0.0289 (active)
same,thallium flux slope,[6],0.0141 (active)
Cc1cccc(NS(=O)(=O)c2ccc(C)c(C(N)=O)c2)c1,normalised thallium flux (F/F0 slope),[1],0.00589 (inactive)
same,normalized thallium flux,[2],0.00471 (inactive)
same,normalized thallium flux,[3],0.0297 (inactive)
same,thallium flux rate (normalised fluorescence),[4],0.00787 (inactive)
same,"raw Tl+ flux slope (below DMSO = inhibition, above = activation)",[5],0.0187 (inactive)
same,thallium flux slope,[6],0.0102 (inactive)
O=C(COC(=O)c1ccc(Oc2ccccc2)cc1)Nc1nnc(-c2ccccc2)o1,normalised thallium flux (F/F0 slope),[1],0.00704 (inactive)
same,normalized thallium flux,[2],0.0517 (active)
same,normalized thallium flux,[3],0.0474 (active)
same,thallium flux rate (normalised fluorescence),[4],0.0357 (active)
same,"raw Tl+ flux slope (below DMSO = inhibition, above = activation)",[5],0.0424 (active)
same,thallium flux slope,[6],0.0346 (active)
Cc1cc(C)nc(SC(C)C(=O)N/N=C/c2cccs2)n1 (configuration not stated),normalised thallium flux (F/F0 slope),[1],0.00759 (inactive)
same,normalized thallium flux,[2],0.00586 (inactive)
same,normalized thallium flux,[3],0.0302 (inactive)
same,thallium flux rate (normalised fluorescence),[4],0.00741 (inactive)
same,"raw Tl+ flux slope (below DMSO = inhibition, above = activation)",[5],0.0216 (inactive)
same,thallium flux slope,[6],0.00957 (inactive)
NS(=O)(=O)c1ccc(NC(=S)NC(=O)c2cccnc2)cc1,normalised thallium flux (F/F0 slope),[1],0.00722 (inactive)
same,normalized thallium flux,[2],0.00594 (active)
same,normalized thallium flux,[3],0.0316 (inactive)
same,thallium flux rate (normalised fluorescence),[4],0.00846 (inactive)
same,"raw Tl+ flux slope (below DMSO = inhibition, above = activation)",[5],0.019 (inactive)
same,thallium flux slope,[6],0.0122 (inactive)
CC/S(CC1CC1(Cl)Cl)=N\S(=O)(=O)c1ccc(C)cc1 (configuration not stated),normalised thallium flux (F/F0 slope),[1],0.0104 (inactive)
same,normalized thallium flux,[2],0.00604 (inactive)
same,normalized thallium flux,[3],0.0348 (inactive)
same,thallium flux rate (normalised fluorescence),[4],0.00744 (inactive)
same,"raw Tl+ flux slope (below DMSO = inhibition, above = activation)",[5],0.0213 (inactive)
same,thallium flux slope,[6],0.0107 (inactive)
Cc1ccc(NCc2n[nH]c(=S)n2-c2ccccc2)cc1Cl,normalised thallium flux (F/F0 slope),[1],0.00768 (inactive)
same,normalized thallium flux,[2],0.0747 (active)
same,normalized thallium flux,[3],0.0302 (inactive)
same,thallium flux rate (normalised fluorescence),[4],0.00846 (active)
same,thallium flux slope,[6],0.00946 (inactive)
CCOc1ccc(C(=O)NCCCN2CCCC2=O)cc1,normalised thallium flux (F/F0 slope),[1],0.00821 (inactive)
same,normalized thallium flux,[2],0.00728 (inactive)
same,normalized thallium flux,[3],0.0335 (inactive)
same,thallium flux rate (normalised fluorescence),[4],0.00778 (inactive)
same,"raw Tl+ flux slope (below DMSO = inhibition, above = activation)",[5],0.0225 (inactive)
same,thallium flux slope,[6],0.0108 (inactive)
O=c1c2ccccc2[nH]c(=S)n1CCN1CCC(=C(c2ccc(F)cc2)c2ccc(F)cc2)CC1,z-score,[7]; measured here: cell density z-score,-1.63
same,z-score,[7]; measured here: nuclear c-Myc green intensity z-score,-0.997
same,z-score,"[7]; measured here: nuclear pErk red intensity z-score, stronger effect = higher value",0.771
same,inhibition,[8],-4.44% (inactive)
same,outcome,[9],inactive
same,inhibition,[10],-8.89% (inactive)
COc1ccccc1-n1cnc2cc(NS(=O)(=O)c3ccccc3)ccc21,outcome,[9],inactive
